Measurements gathered from unrelated publications.
Lines come from different studies, so protocols differ.
Organism: Trypanosoma cruzi
Effect on: parasite growth
Setting: intracellular, amastigote

`COc1ccc(Nc2nc(-c3ccco3)nc3ccccc23)cc1` gave an IC50 of 11.4 µM (imaging; U2OS).
The EC50 of `COC(=O)c1ccc(NCc2cncn2Cc2ccccc2[N+](=O)[O-])cc1-c1ccccc1` is reported as 0.1 to 1 µM (mouse Fibroblast).
For `O=C(N[C@@H](Cc1ccccc1)C(=O)c1nccs1)[C@H](Cc1ccccc1)NC(=O)N1CCOCC1`, the IC50 was 31.7 µM (TULAHUEN).
With `COc1ccc(Nc2nc(-c3ccncc3)nc3ccccc23)cc1` the IC50 was 24.5 µM (imaging; U2OS).
`O=C(N[C@@H](Cc1ccccc1)C(=O)c1cn(COCc2ccccc2)nn1)[C@H](Cc1ccccc1)NC(=O)N1CCOCC1` gave an IC50 of 32.2 µM (TULAHUEN).
`Cc1ccc2nc(-c3ccc(F)c(F)c3)c(CN3CCC(Cc4ccccc4)CC3)n2c1` has an EC90 of 4.7 µM (TULAHUEN; 6 days).
With `c1ccc(C2CCN(c3nc(-c4ccco4)nc4ccccc34)C2)nc1` (stereo not shown) the IC50 was 50 µM (imaging; U2OS).
`O=C(Cn1ccnc1[N+](=O)[O-])NCc1ccccc1` has an EC90 of 1.64 µM (TULAHUEN; 6 days).
`O=C(N[C@H](Cc1c[nH]c2ccccc12)C(=O)Nc1ccncc1)c1ccc(-c2cc(F)ccc2F)cc1F` gave an EC50 of 0.0013 µM (imaging; C2C12; 72 h).
For `COC(=O)c1ccc(NCc2cncn2Cc2ccccc2Cl)cc1-c1ccccc1`, the EC50 was 0.1 to 1 µM (mouse Fibroblast).
